The record followed here is ChEMBL document CHEMBL1154384, “New classes of potent and bioavailable human renin inhibitors” (Bioorg Med Chem Lett, 2009).

The IC50 is the concentration that gives 50% inhibition. As usually defined, the pKa is the negative logarithm of the acid dissociation constant. Read a high pKa as a group that holds its proton tightly. In general, bioavailability refers to the share of a dose that reaches the circulation, judged against a reference dose that is usually intravenous. Higher therefore signals good availability.

Series [1] concerns the target T1, Renin (Homo sapiens, UniProt P00797).
T1 sequence (P00797 whole entry): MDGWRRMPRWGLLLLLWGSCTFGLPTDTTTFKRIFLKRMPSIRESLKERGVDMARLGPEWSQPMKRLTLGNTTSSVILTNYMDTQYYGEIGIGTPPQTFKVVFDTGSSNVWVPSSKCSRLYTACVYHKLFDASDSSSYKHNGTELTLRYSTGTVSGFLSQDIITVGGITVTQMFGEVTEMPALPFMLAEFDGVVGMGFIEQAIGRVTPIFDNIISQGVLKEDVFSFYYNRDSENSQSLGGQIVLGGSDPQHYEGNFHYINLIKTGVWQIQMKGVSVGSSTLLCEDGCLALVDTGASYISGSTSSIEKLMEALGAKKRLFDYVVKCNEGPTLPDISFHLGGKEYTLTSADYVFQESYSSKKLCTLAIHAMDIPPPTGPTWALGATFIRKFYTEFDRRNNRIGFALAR
The series is described as follows: Inhibition of human rennin in human plasma assessed as accumulation of angiotensin 1 using human tetradecapeptide by immunoassay. It counts as cell-free.

Series [2] deals with Cytochrome P450 3A4 (Homo sapiens, UniProt P08684). The series is described as follows: Inhibition of CYP3A4. It counts as ADME.
Series [3] deals with T1, Renin. The series is described as follows: Inhibition of human rennin in buffer assessed as accumulation of angiotensin 1 using human tetradecapeptide by immunoassay.
Series [4] can be described thus: Dissociation constant, pKa of the compound. It counts as physicochemical. The gist of the method:
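pKa of the template's secondary amine, measured experimentally. Compounds poorly soluble in water in their neutral form were measured in solvent mixtures, so their values could only be estimated.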

The nature of series [5]: Oral bioavailability in Wistar rat at 10 mg/kg. It counts as ADME, organism-based. The settings on record: in vivo.

SMILES strings stand for the structures.

Cytochrome P450 3A4, sequence (P08684 whole entry): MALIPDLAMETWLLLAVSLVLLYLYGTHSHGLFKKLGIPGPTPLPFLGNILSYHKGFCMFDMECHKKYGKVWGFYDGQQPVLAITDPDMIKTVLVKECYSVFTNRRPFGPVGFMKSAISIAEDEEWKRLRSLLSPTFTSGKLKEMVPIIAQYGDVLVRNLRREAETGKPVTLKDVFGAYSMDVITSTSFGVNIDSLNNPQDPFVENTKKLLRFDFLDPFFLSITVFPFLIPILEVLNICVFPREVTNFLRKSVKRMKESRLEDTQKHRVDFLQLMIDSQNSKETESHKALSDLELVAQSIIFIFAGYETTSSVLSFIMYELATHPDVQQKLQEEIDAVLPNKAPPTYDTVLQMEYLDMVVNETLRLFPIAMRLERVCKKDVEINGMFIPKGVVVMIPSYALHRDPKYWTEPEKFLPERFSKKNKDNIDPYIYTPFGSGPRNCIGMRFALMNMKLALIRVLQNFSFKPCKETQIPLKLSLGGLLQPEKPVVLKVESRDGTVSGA

On to `COc1cccc(CN(C(=O)C2=C(c3ccc(CCCOc4c(F)ccc(F)c4Cl)cc3)C[C@H]3COC[C@H]2N3)C2CC2)c1C`, for which the half-inhibitory concentration (IC50) turned out to be 42 nM in series [1], 1000 nM in series [2] and 0.49 nM in series [3]. Moreover, in series [4], the pKa amounted to 6.5.

Turning to `COc1cccc(CN(C(=O)C2=C(c3ccc(CCCOc4c(F)ccc(F)c4Cl)cc3)C[C@H]3CCC[C@H]2N3)C2CC2)c1C`, the values for the IC50 in series [1] and in series [3] were 101 nM and 0.92 nM, respectively.

As to `COc1cccc(CN(C(=O)C2=C(c3ccc(CCCOc4c(F)ccc(F)c4Cl)cc3)C(C)(C)CNC2)C2CC2)c1C`, the concentration for half-maximal inhibition (IC50) came out at 7400 nM in series [1] and 170 nM in series [3]. Moreover, the bioavailability in series [5] was determined as 10%.

For `O=C(C1=C(c2ccc(CCCOc3c(F)ccc(F)c3Cl)cc2)C2(CC2)CNC1)N(Cc1cccc(Cl)c1Cl)C1CC1`, the values for the half-inhibitory concentration (IC50) in series [1] and in series [3] were 4000 nM and 34 nM, respectively. In series [5], this compound returned a bioavailability of 10%.

`COc1cccc(CN(C(=O)C2=C(c3ccc(CCCOc4c(F)ccc(F)c4Cl)cc3)C(F)(F)CNC2)C2CC2)c1C` gave a bioavailability in series [5] of 10%. The IC50 in series [3] amounted to 330 nM.

Turning to `COc1cccc(CN(C(=O)C2=C(c3ccc(CCCOc4c(F)ccc(F)c4Cl)cc3)C[C@H]3C[S+]([O-])C[C@H]2N3)C2CC2)c1C` (some centres undefined), in series [3], the IC50 was found to be 64 nM.

Consider `COc1cccc(CN(C(=O)C2=C(c3ccc(CCCOc4c(F)ccc(F)c4Cl)cc3)C3(CC3)CNC2)C2CC2)c1C`, for which the IC50 in series [1] amounted to 7400 nM; in series [3], 210 nM. Moreover, in series [5], the bioavailability was 10%.

On to `CC1(C)CNCC(C(=O)N(Cc2cccc(Cl)c2Cl)C2CC2)=C1c1ccc(CCCOc2c(F)ccc(F)c2Cl)cc1`, for which the figures for the IC50 in series [1] and in series [3] were 2000 nM and 31 nM, respectively. Further, the bioavailability in series [5] worked out at 10%.

`O=C(C1=C(c2ccc(CCCOc3c(F)ccc(F)c3Cl)cc2)C(F)(F)CNC1)N(Cc1cccc(Cl)c1Cl)C1CC1` showed a bioavailability in series [5] of 10%. The half-inhibitory concentration (IC50) in series [3] turned out to be 800 nM.

Regarding `COc1cccc(CN(C(=O)C2=C(c3ccc(CCCOc4c(F)ccc(F)c4Cl)cc3)CCNC2)C2CC2)c1C`, the figures for the concentration for half-maximal inhibition (IC50) in series [1] and in series [3] were 87 nM and 2 nM, respectively. The compound also yielded a bioavailability in series [5] of 10%.

On to `O=C(C1=C(c2ccc(CCCOc3c(F)ccc(F)c3Cl)cc2)CCNC1)N(Cc1cccc(Cl)c1Cl)C1CC1`, for which the IC50 amounted to 53 nM in series [1], 1300 nM in series [2] and 1.2 nM in series [3]. In series [5], the bioavailability stood at 10%.

`O=C(C1=C(c2ccc(CCCOc3c(F)ccc(F)c3Cl)cc2)C[C@H]2CCC[C@H]1N2)N(Cc1cccc(Cl)c1Cl)C1CC1`: the concentration for half-maximal inhibition (IC50) was 113 nM in series [1] and 1.1 nM in series [3].

In turn, `O=C(C1=C(c2ccc(CCCOc3cc(F)ccc3Br)cc2)CCNC1)N(Cc1ccccc1Cl)C1CC1` returned a bioavailability in series [5] of 10%.

Take `Cc1cc(Cl)c(OCCOc2ccc(C3=C(C(=O)N(Cc4cccc(Cl)c4Cl)C4CC4)CNCC3)cc2)c(Cl)c1`: the bioavailability in series [5] was found to be 10%.

As to `COc1cccc(CN(C(=O)C2=C(c3ccc(CCCOc4c(F)ccc(F)c4Cl)cc3)C[C@H]3CNC[C@H]2N3)C2CC2)c1C`, the figures for the IC50 in series [1] and in series [3] were 54 nM and 1.37 nM, respectively. The same compound returned a pKa in series [4] of 3.6.

Regarding `COc1cccc(CN(C(=O)C2=C(c3ccc(CCCOc4c(F)ccc(F)c4Cl)cc3)C[C@H]3CC[C@H]2N3)C2CC2)c1C`, the results for the IC50 in series [1] and in series [3] were 43 nM and 0.74 nM, respectively.

`O=C(C1=C(c2ccc(CCCOc3c(F)ccc(F)c3Cl)cc2)C[C@H]2COC[C@H]1N2)N(Cc1cccc(Cl)c1Cl)C1CC1`: the concentration for half-maximal inhibition (IC50) in series [1] came to 55 nM; in series [3] it was 0.68 nM. The compound further yielded a pKa in series [4] of 6.5.

`O=C(C1=C(c2ccc(CCCOc3c(F)ccc(F)c3Cl)cc2)C[C@H]2CS(=O)(=O)C[C@H]1N2)N(Cc1cccc(Cl)c1Cl)C1CC1`: the concentration for half-maximal inhibition (IC50) in series [3] was 6.4 nM.

On to `O=C(C1=C(c2ccc(CCCOc3c(F)ccc(F)c3Cl)cc2)C[C@H]2CC[C@H]1N2)N(Cc1cccc(Cl)c1Cl)C1CC1`, for which the results for the half-inhibitory concentration (IC50) in series [1], in series [2] and in series [3] were 47 nM, 1900 nM and 0.55 nM, respectively.

For `O=C(C1=C(c2ccc(CCCOc3c(F)ccc(F)c3Cl)cc2)C[C@H]2CNC[C@H]1N2)N(Cc1cccc(Cl)c1Cl)C1CC1`, the IC50 in series [1] came to 36 nM; in series [3] it was 0.4 nM. For the same compound, in series [4], the pKa was 8.2.
